Experimental data of several laboratories.
Target: Phosphorylase b kinase gamma catalytic chain, liver/testis isoform (PHKG2, Homo sapiens, UniProt P15735)
One construct used (P15735 1-406): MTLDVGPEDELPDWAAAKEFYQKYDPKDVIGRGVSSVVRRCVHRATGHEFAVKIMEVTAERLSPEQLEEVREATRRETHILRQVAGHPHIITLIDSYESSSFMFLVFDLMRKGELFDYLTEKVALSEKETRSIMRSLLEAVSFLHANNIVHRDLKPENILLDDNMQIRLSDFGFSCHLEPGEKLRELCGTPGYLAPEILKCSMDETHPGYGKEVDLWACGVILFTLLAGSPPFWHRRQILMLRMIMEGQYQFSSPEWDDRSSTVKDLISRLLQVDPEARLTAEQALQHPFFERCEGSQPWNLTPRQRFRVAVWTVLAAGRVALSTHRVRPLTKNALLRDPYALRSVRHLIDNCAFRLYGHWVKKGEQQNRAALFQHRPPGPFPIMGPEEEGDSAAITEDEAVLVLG

Cn1cncc1[C@@](O)(COc1ccc(C#N)cc1-c1ccc(OC(F)(F)F)cc1)c1ccc(C#N)cc1
remaining binding (cell-free assay, competition with immobilised ligand; 1 µM): 92%

CC(C)(C)c1cc(C=C(C#N)C#N)cc(Br)c1O
remaining activity (enzyme activity, inhibitor; 0.5 µM): 106%

Cn1cc(-c2cc(F)cc(N3CCn4c(cc5c4CCCC5)C3=O)c2CO)cc(Nc2ccc(N3CCN(C4COC4)CC3)cn2)c1=O
inhibition (enzyme activity, inhibitor; 0.1 µM): 8%

COc1ncccc1-c1cnn2ccc(N3CCN(C(=O)OC(C)C)CC3)nc12
remaining binding (binding, competition with immobilised ligand; 1 µM): 100%

O=c1[nH]c2ccccc2n1C1CCN(Cc2ccc(-c3[nH]c4cc5ncnc5cc4nc3-c3ccccc3)cc2)CC1
remaining signal (cell-free assay; 0.5 µM): 104%

Cn1cc(-c2cccc(N3CCc4c(sc5c4CC(C)(C)C5)C3=O)c2CO)cc(Nc2ccncn2)c1=O
inhibition (enzyme activity, inhibitor; 1 µM): -1%

Cc1nn(C)cc1-c1nc2c(N3CCN(Cc4ccc(Cl)cc4)CC3)c(Cl)cnc2[nH]1
remaining binding (binding, competition with immobilised ligand; 1 µM): 100%

Nc1ncc(-c2nc(N3CCOCC3)nc(N3CCOCC3)n2)c(C(F)F)n1
remaining binding (binding, competition with immobilised ligand; 10 µM): 67%

O=C(NCc1ncc(C(F)(F)F)cc1Cl)c1ccc2c(c1)C1(CCS(=O)(=O)CC1)[C@H](C1CC1)N2S(=O)(=O)c1ccc(F)cc1
remaining binding (cell-free assay, competition with immobilised ligand; 1 µM): 96%
